The record followed here is PubChem BioAssay.

Active and inactive are the calls of the source.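 How the source made its calls: active means duplicate-averaged activation above buffer control mean plus 5 SD of those controls; inactive means the rest.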

The nature of this assay: nonspecific flux increase, KCNQ1-free cells – parental CHO cells, counter-screen for KCNQ1 potentiator project (AID 493006). The settings on record: parental CHO-K1 cells, FluxOR thallium flux, at 10 µM; stronger effect = higher value. Put shortly:
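Test system: parental CHO-K1 cells, FluxOR dye-loaded / Probe or stimulus: potassium plus thallium depolarizing stimulus, 5x stock 12.5 mM K2SO4, Tl2SO4 / Timing: overnight 37 °C plating, 90 min dye, 20 min dark compound / Measured by: kinetic thallium-flux fluorescence / Read-out: max-minus-min fluorescence over baseline, percent of buffer-to-R-L3 span / Benchmarks: buffer and R-L3 controls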
(In general: A counterscreen serves to expose hits that act by an unwanted route or on another target.)
Turning to `CCCN(CCC)CCNC(=O)Cn1cnc2sc(C)c(S(=O)(=O)N3CCOCC3)c2c1=O`, the result was inactive. For the molecule `CCOc1ccc(S(=O)(=O)N2CCCC(C(=O)NCCN3CCOCC3)C2)cc1Cl` (configuration not stated), the activation was 260% (active). With `CCOC(=O)c1c(CN2CCN(CCO)CC2)n(C)c2cc(Br)c(OC)cc12`, the outcome was inactive. Turning to `CC(C)n1cc(NC(=O)c2cc(-c3ccccc3)on2)cn1`, the activation is 182% (active). As for `COc1ccccc1-n1cnc2cc(NCc3ccco3)ccc21`, the result was inactive. The same measure, in the same setting: as for `O=c1cc(N2CCc3ccccc32)[nH]c(=O)n1Cc1ccc(F)cc1`, the entry is “inactive”. Regarding `Cc1ccc(C2=CSC3=NS(=O)(=O)CCN23)cc1`, the result was inactive. Turning to `Oc1oc(-c2cccc3ccccc23)nc1/C=N/c1nccs1`, the result was inactive. For the molecule `COc1ccc2nc(N=Nc3ccc(O)c4ccccc34)sc2c1`, the activation is 210% (active). Regarding `COCCn1c(=S)[nH]c2sc3c(c2c1=O)CCC(C)C3` (configuration not stated), the activation was 541% (active). For the molecule `COc1ccc(OC)c(-c2cc(C(=O)N3CCN(c4ccccc4)CC3)no2)c1`, the result was inactive. For the molecule `COc1ccc(C(=O)CC(=O)C(=O)Nc2ccccc2C(F)(F)F)cc1`, the result was inactive. As to `CC(=O)c1c(-c2ccccc2)c2cc([N+](=O)[O-])ccc2[nH]c1=O`, the outcome was inactive.

As for `CC1(C)Cc2c(sc3[nH]c(=S)n(Cc4ccccc4)c(=O)c23)CO1`, the activation was 191% (active).

In the case of `COC(=O)c1cn(NC(=O)Cc2ccc(Cl)c(Cl)c2)c(=O)c2ccccc12`, the result was inactive.

`CCN(C(=O)c1cc2cc3ccc(C)cc3nc2o1)c1ccc(OC)cc1`: the result was inactive.

On to `O=C(N/N=C1/C(=O)c2cccc3cccc1c23)c1ccc(Cl)cc1`, for which the activation was 145% (active).
